Assay results published in ChEMBL document CHEMBL1139206, “Evaluation of nitrate-substituted pseudocholine esters of aspirin as potential nitro-aspirins” (Bioorg Med Chem Lett, 2007).

Key:
[1] = tested on: Plasma; assay: Stability in human plasma assessed as aspirin production at pH 7.4; format: ADME, cell-free
Method in brief: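 Test ester incubated in dilute (10%) buffered human plasma, pH 7.4, 37 °C. Products (parent ester, deacetylated salicylate ester, aspirin, salicylic acid) were followed over time by RP-HPLC with PDA detection; salicylate esters read at 296 nm. Disappearance fitted to pseudo-first-order kinetics, half-life = 0.693/k_obs. Aspirin yield expressed on a molar basis.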

[2] = species on record: Homo sapiens; assay: Stability in human plasma assessed as hydrolysis half life

Row | Compound | Activity [1] | half-life [2]
1 | CC(=O)Oc1ccccc1C(=O)OC(C)CO[N+](=O)[O-] (configuration not stated) | < 0.5% | 1.47 min
2 | CCN(CCO[N+](=O)[O-])C(=O)COC(=O)c1ccccc1OC(C)=O | < 0.5% | 1.03 min
3 | CCCN(CCO[N+](=O)[O-])C(=O)COC(=O)c1ccccc1OC(C)=O | < 0.5% | 1.15 min
4 | CC(=O)Oc1ccccc1C(=O)OCC(=O)N(CCO[N+](=O)[O-])CC[N+](=O)[O-] | < 0.5% | 6.12 min
5 | CCN(CCOC(=O)c1ccccc1OC(C)=O)CCO[N+](=O)[O-] | < 0.5% | 1.05 min
6 | CCCN(CCOC(=O)c1ccccc1OC(C)=O)CCO[N+](=O)[O-] | 9.2% | 0.65 min
7 | CC(=O)Oc1ccccc1C(=O)OCCN(CCO[N+](=O)[O-])CCO[N+](=O)[O-] | < 0.5% | 1.12 min

Results, then the molecule that gave them:

Row | Activity [1] | half-life [2] | Compound
8 | < 0.5% | 1.6 min | CC(=O)Oc1ccccc1C(=O)OCCO[N+](=O)[O-]
9 | < 0.5% | 1.17 min | CC(=O)Oc1ccccc1C(=O)OCC(=O)N(C)CCO[N+](=O)[O-]
10 | < 0.5% | 0.35 min | CC(=O)Oc1ccccc1C(=O)OCCN(C)CCO[N+](=O)[O-]
11 | < 0.5% | 2.23 min | CC(=O)Oc1ccccc1C(=O)OCCCO[N+](=O)[O-]
